The record followed here is ChEMBL document CHEMBL1135512 (J Med Chem, 2002).

A short description of data set [1]: Partition coefficient (logD7.0). The data set is classed as physicochemical. Particulars: octanol/water.
Data set [2] can be described thus: Partition coefficient (logP). It is filed as physicochemical. Particulars: octanol/water.
Data set [3] is described as follows: Dissociation constant (pKa). The data set is classed as physicochemical.
The nature of data set [4]: Cytotoxicity against Chinese hamster ovary cells. It is filed as cell-based, Cricetulus griseus. The method in brief: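 Cells were then exposed to graded drug concentrations for 48 h at 37 °C, 5% CO2. MTT (1 mg/mL in PBS) was added for 3 h, and formazan was dissolved in DMSO and read at 570/630 nm. IC50 came from nonlinear regression versus drug-free wells.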
Data set [5] in a line: In vitro hemolytic concentration on uninfected erythrocytes. It is filed as functional, Homo sapiens. Summed up: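 Washed A+ human erythrocytes were held at 1.5% hematocrit in RPMI 1640 with 10% human serum, 25 mM HEPES and 25 mM NaHCO3. Drug (2 mM to 1 μM final, triplicate) was added for 42 h at 37 °C under 10% O2/6% CO2. Released hemoglobin in supernatant was measured with TMB/H2O2 at 455 nm. HC50 is relative to 5% saponin lysis, by nonlinear regression.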

For data set [6], the system named is Plasmodium falciparum. Kind of data set: In vitro inhibitory activity against multidrug-resistant Plasmodium falciparum W2 Indochina. It is filed as functional, organism-based. The method in brief: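 Clone W2 (Indochina), sorbitol-synchronized, was grown in RPMI 1640 with 10% human serum, 25 mM HEPES and 25 mM NaHCO3, at final parasitemia 0.5% and hematocrit 1.5%. The drug was present for 48 h at 37 °C under 10% O2/6% CO2/84% N2. Growth was read as 3H-hypoxanthine uptake (1 μCi/well). IC50 came from nonlinear regression of log-dose/response as the geometric mean with 95% CI.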

Data set [7] relates to Plasmodium falciparum. Put plainly: Accumulation coefficient of chloroquine at 1 uM-10 uM of DEEA against Plasmodium falciparum W2. The data set is classed as functional. The method in brief:
(§1)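 W2 infected erythrocytes were suspended in RPMI 1640 with 25 mM HEPES and 25 mM NaHCO3 (2% parasitemia, 2% hematocrit). They were mixed over silicone oil with buffer holding [3H]CQ (26 Ci/mmol) plus DEEA at 1 or 10 μM. Incubation was 1 h at 37 °C under 10% O2/6% CO2/84% N2, followed by 1 min centrifugation. Ratio = parasite [3H]CQ (infected minus uninfected cells) / same-volume buffer.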

Data set [8] has as its system Plasmodium falciparum. Put plainly: Concentration required to reduce chloroquine IC50 by 50%. The data set is classed as functional, organism-based. The conditions noted are these: Plasmodium falciparum. The method in brief: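 Synergy isotopic microtest on sorbitol-synchronized W2 (Indochina) and 3D7 in RPMI 1640 with 10% human serum, HEPES/NaHCO3, parasitemia 0.5%, hematocrit 1.5%. CQ was combined with subinhibitory fixed DEEA concentrations, and 3H-hypoxanthine was added for 48 h at 37 °C under 10% O2/6% CO2/84% N2. Reversal IC50 is the DEEA concentration halving CQ IC50, found by nonlinear regression of log-dose/IC50.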

Data set [9] has as its system Plasmodium falciparum. Kind of data set: Percent reversal against Plasmodium falciparum W2 at 1 uM DEEA. It is filed as functional.
The test system of data set [10] is Plasmodium falciparum. Kind of data set: Accumulation coefficient of chloroquine at 1 uM-10 uM of DEEA against Plasmodium falciparum W2;Range is from 30-23. It is filed as functional. The method in brief:
as §1

In data set [11] the test system is Plasmodium falciparum. Put plainly: Percent reversal against Plasmodium falciparum W2 at 1 uM DEEA.
Data set [12] has as its system Plasmodium falciparum. Put plainly: Accumulation coefficient of chloroquine at 1 uM-10 uMof DEEA against Plasmodium falciparum W2. The data set is classed as functional. Summed up: as §1
Data set [13] deals with Plasmodium falciparum. Put plainly: Accumulation coefficient of chloroquine at 1 uM-10 uM of DEEA against Plasmodium falciparum 3D7. The data set is classed as functional.
Data set [14] relates to Plasmodium falciparum. Put plainly: Accumulation coefficient of chloroquine at 1 uM-10 uM of DEEA against Plasmodium falciparum W2; Range is from 37-42. It is filed as functional. The method in brief:
as §1

Usually logD stands for lipophilicity at a set pH, counting ionised and neutral species. As usually defined, the logP is a log measure of how a compound divides between an organic and an aqueous phase. By pKa is commonly meant the pH at which an ionisable group is half protonated. Low values mean a group that gives up its proton readily, high ones a group that holds its proton tightly. For orientation: HC50 means the concentration that lyses half of the red blood cells. The IC50 is the concentration at which inhibition is half-maximal. Lower therefore signals greater potency. Regarding `CC1C2c3ccccc3C(c3ccccc32)C1CN(C)C` (stereo not given), the logD in data set [1] (pH 7, read-out: logD) was found to be 2.25. Further, the log partition coefficient (logP) in [2] (read-out: logP) was found to be 4.24. Further, in [3], the pKa was 8.99. This compound also gave a Cytotoxicity in data set [4] of 711 µM. For the same compound, the concentration for 50% haemolysis (HC50) in [5] was 1402 µM. Further, the figures for the IC50 in the data set with Plasmodium falciparum [6] (Plasmodium falciparum) and in the data set with Plasmodium falciparum [8] were 30 µM and 0.4 µM, respectively. Besides, the Accumulation coefficient in the data set on Plasmodium falciparum [7] was 62. In addition, the Reversal in the data set with Plasmodium falciparum [9] is 60%.

Consider `CN(C)C(=O)C1=C(C(=O)N(C)C)C2c3ccccc3C1c1ccccc12`, for which the logD in data set [1] (pH 7, read-out: logD) was found to be 2.15. Moreover, in data set [2] (read-out: logP), the lipophilicity (logP) is 2.15. Moreover, the Cytotoxicity in data set [4] is greater than 2000 µM. In [5], the HC50 was greater than 2000 µM. In addition, the IC50 in the data set with Plasmodium falciparum [6] (Plasmodium falciparum) is 36.5 µM; with Plasmodium falciparum [8], greater than 50 µM. The same compound registered an Accumulation coefficient with Plasmodium falciparum [10] of 30. Moreover, the Reversal in the data set on Plasmodium falciparum [9] was determined as 0%.

With `CC1C2c3ccccc3C(c3ccccc32)C1C(=O)Nc1cccnc1` (stereo not given), the logD in data set [1] (pH 7, read-out: logD) was found to be 3.85. For the same compound, the log partition coefficient (logP) in [2] (read-out: logP) amounted to 3.85. In data set [3], this compound had a pKa of 4.14. In data set [4], this compound displayed a Cytotoxicity of 93 µM. This compound displayed an HC50 in data set [5] greater than 2000 µM. Besides, in the data set on Plasmodium falciparum [6] (Plasmodium falciparum), 164 µM corresponded to half-maximal inhibition (IC50). In the data set with Plasmodium falciparum [7], this compound showed an Accumulation coefficient of 10. Moreover, in the data set with Plasmodium falciparum [9], the Reversal worked out at 0%.

With `O=C(NCCCCCCCCCCNC(=O)C1=CC2c3ccccc3C1c1ccccc12)C1=CC2c3ccccc3C1c1ccccc12`, the logD in data set [1] was 9.16. Further, the logP in [2] came to 9.16. The pKa in [3] was -1.14. The compound also gave a Cytotoxicity in [4] greater than 2000 µM. The HC50 in [5] is greater than 2000 µM. For the same compound, inhibition in the data set on Plasmodium falciparum [6] (Plasmodium falciparum) was half-maximal at 8 µM (IC50). Moreover, the Accumulation coefficient with Plasmodium falciparum [7] turned out to be 34. Also, the Reversal in the data set with Plasmodium falciparum [9] is given as 0%.

For the compound `COc1ccc(CCN(C)CCCC(C#N)(c2ccc(OC)c(OC)c2)C(C)C)cc1OC` (stereo not given), the pKa in [3] is 8.29. The same compound came in with a 50% haemolytic concentration (HC50) in data set [5] of 861 µM. For the same compound, the values for the IC50 in the data set with Plasmodium falciparum [6] (Plasmodium falciparum) and in the data set with Plasmodium falciparum [8] were 13.4 µM and 0.8 µM, respectively. Besides, in the data set with Plasmodium falciparum [7], the Accumulation coefficient is 97. For the same compound, the Reversal with Plasmodium falciparum [9] worked out at 57%.

For `CN(C)C(=O)C1C2c3ccccc3C(c3ccccc32)C1C(=O)N(C)C` (stereo in doubt; 4), the Cytotoxicity in data set [4] is greater than 2000 µM. In the data set on Plasmodium falciparum [6], this compound displayed an IC50 of 35.5 µM. Also, in the data set with Plasmodium falciparum [9], the Reversal was determined as 0%.

For `CN(C)CC1C2c3ccccc3C(c3ccccc32)C1CN(C)C` (stereo in doubt; 5), the logD in data set [1] (pH 7, read-out: logD) was 0. Moreover, the logP in [2] (read-out: logP) came to 3.41. The pKa in data set [3] amounted to 9.19. The Cytotoxicity in data set [4] was 1035 µM. This compound also registered an HC50 in data set [5] greater than 2000 µM. For the same compound, the IC50 in the data set on Plasmodium falciparum [6] (Plasmodium falciparum) came out at 2 µM; with Plasmodium falciparum [8], 0.25 µM. Further, the Reversal in the data set on Plasmodium falciparum [11] came to 80%.

Consider `CCN(CC)CCCC(C)Nc1ccnc2cc(Cl)ccc12` (stereo not given) [CHLOROQUINE], for which, in the data set on Plasmodium falciparum [6] (Plasmodium falciparum), the half-maximal inhibitory concentration (IC50) was 0.9 µM. In addition, the Accumulation coefficient with Plasmodium falciparum [12] is given as 18; in the data set with Plasmodium falciparum [13], 191. Also, in the data set on Plasmodium falciparum [9], the Reversal was found to be 0%.

Take `CNC1(C)C2CCC(C2)C1(C)C` (stereo not given) [MECAMYLAMINE]: in [1] (pH 7, read-out: logD), the pH-dependent lipophilicity (logD) was -0.4. In data set [2], this compound returned a logP of 2.13. The pKa in data set [3] is 11. The half-inhibitory concentration (IC50) came out at 91.4 µM in the data set on Plasmodium falciparum [6] (Plasmodium falciparum) and 6 µM in the data set on Plasmodium falciparum [8]. For the same compound, the Accumulation coefficient in the data set with Plasmodium falciparum [7] is given as 45. Further, the Reversal in the data set on Plasmodium falciparum [9] was found to be 15%.

Consider `CC(CN1c2ccccc2Sc2ccccc21)N(C)C` (stereo not given) [PROMETHAZINE], for which the logD in data set [1] (pH 7, read-out: logD) was found to be 1.96. In data set [2] (read-out: logP), the logP amounted to 3.86. In [3], the pKa worked out at 8.89. Also, in data set [4], the Cytotoxicity worked out at 702 µM. Besides, the 50% haemolytic concentration (HC50) in [5] was determined as 618 µM. In addition, the concentration for half-maximal inhibition (IC50) worked out at 20 µM in the data set on Plasmodium falciparum [6] (Plasmodium falciparum) and 0.4 µM in the data set with Plasmodium falciparum [8]. Moreover, in the data set with Plasmodium falciparum [14], the Accumulation coefficient is recorded as 42. Further, the Reversal with Plasmodium falciparum [9] turned out to be 67%.
